Source: PubChem BioAssay (Broad Institute)
Tcruzi prolif = T. cruzi proliferation inhibition. T. cruzi beta-gal in NIH3T3, GalScreen luminescence, 90 h. inhibition, % at 8.34 µM. 77,000 compounds, 5.9% hits. AID 624255;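 active means mean inhibition above about 93%, with at least 55% of replicates each passing it, limit read from the data, passing the limit was not always enough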
IDH1 R132H inh = IDH1 R132H (human) inhibition; inhibition, % at 10 µM; O75874; 70,000 compounds, 0.18% hits; IDH1 R132H reductase, diaphorase/resazurin fluorescence, 60 min; in the data active means inhibition above about 34%;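 further: 0% = DMSO and 100% = no enzyme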
Target sequence (O75874 whole entry R132H): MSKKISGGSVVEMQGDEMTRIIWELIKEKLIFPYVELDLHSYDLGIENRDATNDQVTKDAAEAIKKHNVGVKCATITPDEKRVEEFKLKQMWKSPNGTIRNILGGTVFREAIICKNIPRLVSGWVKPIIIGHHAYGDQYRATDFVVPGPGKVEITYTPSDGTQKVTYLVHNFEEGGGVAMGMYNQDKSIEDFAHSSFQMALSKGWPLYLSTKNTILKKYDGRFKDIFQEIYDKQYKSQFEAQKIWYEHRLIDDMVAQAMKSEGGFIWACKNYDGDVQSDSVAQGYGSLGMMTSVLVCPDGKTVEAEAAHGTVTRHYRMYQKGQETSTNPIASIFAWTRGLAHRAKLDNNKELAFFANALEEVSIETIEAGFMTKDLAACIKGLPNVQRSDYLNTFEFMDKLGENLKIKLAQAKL
KDM4C inh = inhibitors of human demethylase GASC-1 KDM4C; GST-KDM4C 2-372, H3K9me3 peptide, LANCE TR-FRET; inhibition, % at 12.5 µM; Q9H3R0; 96,000 compounds, 0.15% hits;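 active means mean replicate inhibition above about 25%, with at least 55% of replicates also reaching it, limit read from the data, passing the limit was not always enough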
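System – N-terminal GST-fused human GASC-1 (KDM4C) fragment, residues 2-372 · Input – enzyme final amount 10 nM · Technique – LANCE TR-FRET, Eu antibody, ULight-streptavidin, EDTA, ex 340 nm, em 618/671 nm · Medium – HEPES buffer, pH 7.5, plus ascorbate · Incubation – enzyme reaction 30 min, then detection 60 min, both room temperature · Reagent – H3K9me3 peptide with Fe(II)/2OG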
Pf Dd2 growth = inhibitors of Plasmodium falciparum Dd2 growth; P. falciparum Dd2 growth, SYBR Green, 72 h; stronger effect = lower value; activity change, % at 10 µM; 94,000 compounds, 2.3% hits; AID 1159554; in the data active means activity change below about -80%
An asterisk follows results filed as active. Shown are actives, neighbours in structure and some others; about 5.8% of the full set was active somewhere.

What do the screens show for `COc1ccc(OC)c(S(=O)(=O)N2CCC(C(=O)Nc3ccc(Cl)c(C(F)(F)F)c3)CC2)c1`?
IDH1 R132H inh: 0

What do the screens show for `COc1ccc(Cl)cc1NC(=O)CSc1nc(N)cc(=O)[nH]1`?
IDH1 R132H inh: 1

How did O=C(O)C1C2C=CC(C2)C1C(=O)Nc1cccc([N+](=O)[O-])c1 (stereo not given) do in these assays?
IDH1 R132H inh: 1

What do the screens show for `C[C@@H]1CN([C@@H](C)CO)C(=O)c2cccc(NC(=O)Nc3ccc(F)cc3)c2O[C@@H]1CN(C)Cc1ccc(Cl)c(Cl)c1`?
Tcruzi prolif: 29; IDH1 R132H inh: 1; KDM4C inh: 4; Pf Dd2 growth: -45

What do the screens show for `C[C@@H]1CN([C@@H](C)CO)C(=O)c2cccc(NC(=O)Nc3ccccc3)c2O[C@@H]1CN(C)C(=O)Nc1ccc(F)cc1`?
Tcruzi prolif: 45; IDH1 R132H inh: 2; KDM4C inh: -1; Pf Dd2 growth: -91*

What do the screens show for `C[C@@H]1CN([C@@H](C)CO)C(=O)c2cccc(NC(=O)c3cnccn3)c2O[C@H]1CN(C)Cc1ccc(Cl)c(Cl)c1`?
Tcruzi prolif: 77; IDH1 R132H inh: 0; KDM4C inh: -2; Pf Dd2 growth: -83*

Results for C[C@@H]1CN([C@@H](C)CO)C(=O)Cc2cc(NS(=O)(=O)c3ccccc3)ccc2O[C@@H]1CN(C)Cc1ccc(C(=O)Nc2ccccc2N)cc1 ?
Tcruzi prolif: 42; IDH1 R132H inh: 0; KDM4C inh: -2; Pf Dd2 growth: -88*

What do the screens show for `COc1ccc(NC(=O)Nc2ccc3c(c2)C(=O)N([C@H](C)CO)C[C@@H](C)[C@H](CN(C)Cc2ccc(C(F)(F)F)cc2)OCCCC[C@H](C)O3)cc1`?
Tcruzi prolif: 59; IDH1 R132H inh: -3; KDM4C inh: 0; Pf Dd2 growth: -87*

How did CCCc1cn([C@H]2C[C@@H]3O[C@H](CO)CC[C@@H]3O[C@@H]2CCc2ccc(-c3ccc(OC)cc3)cc2)nn1 do in these assays?
Pf Dd2 growth: -83*

Results for OC(COCC1COc2ccccc2O1)CN1CCOCC1 (stereo not given) ?
IDH1 R132H inh: 0

How did COc1ccc(S(=O)(=O)N(C)C[C@H]2OCCCC[C@H](C)Oc3ccc(NS(=O)(=O)c4ccc(C)cc4)cc3C(=O)N([C@@H](C)CO)C[C@H]2C)cc1 do in these assays?
Tcruzi prolif: 82; IDH1 R132H inh: 3; KDM4C inh: -4; Pf Dd2 growth: -82*

Results for COc1ccc(NC(=O)Nc2cccc3c2O[C@H](CN(C)Cc2ccc(Cl)c(Cl)c2)[C@H](C)CN([C@H](C)CO)C3=O)cc1 ?
Tcruzi prolif: 37; KDM4C inh: 0; Pf Dd2 growth: -22

Results for Cc1ccc2nc(-c3cccc(NC(=O)COc4ccc([N+](=O)[O-])cc4)c3)oc2c1 ?
IDH1 R132H inh: 0

How did N#C[C@H]1[C@@H](c2ccc(C#CC3CCCC3)cc2)[C@@H](CO)N1S(=O)(=O)c1ccccc1 do in these assays?
Tcruzi prolif: 91; IDH1 R132H inh: 0; KDM4C inh: -1; Pf Dd2 growth: -83*

How did c1ccc(CCc2nn3c(COc4ccccc4)nnc3s2)cc1 do in these assays?
IDH1 R132H inh: -1

What do the screens show for `C[C@@H]1CCCCO[C@H](CN(C)Cc2ccc(C(F)(F)F)cc2)[C@@H](C)CN([C@@H](C)CO)C(=O)c2cc(NC(=O)Nc3ccc4c(c3)OCO4)ccc2O1`?
Tcruzi prolif: 78; KDM4C inh: -1; Pf Dd2 growth: -81*

Results for COc1cccc(C(=O)Nc2ccc3c(c2)C(=O)N(C)C[C@H](OC)[C@H](C)CN(CCc2ccccc2)[C@@H](C)CO3)c1 ?
Tcruzi prolif: inconclusive; IDH1 R132H inh: 0; KDM4C inh: 2; Pf Dd2 growth: -58

What do the screens show for `N#C[C@@H]1[C@H](c2ccccc2-c2cccc(F)c2)[C@H](CO)N1C(=O)C1CC1`?
KDM4C inh: 0; Pf Dd2 growth: -83*

Results for C[C@H](CO)N1C[C@H](C)[C@@H](CN(C)S(=O)(=O)c2ccc(C(F)(F)F)cc2)OCc2ccccc2-c2c(n(C)c3ccccc23)C1=O ?
KDM4C inh: -1; Pf Dd2 growth: -90*

How did COc1ccc(NC(=O)N(C)C[C@@H]2OCc3ccccc3-c3c(n(C)c4ccccc34)C(=O)N([C@@H](C)CO)C[C@@H]2C)c(OC)c1 do in these assays?
Tcruzi prolif: 53; IDH1 R132H inh: -1; KDM4C inh: -1; Pf Dd2 growth: -83*

What do the screens show for `C[C@H]1CN([C@@H](C)CO)C(=O)c2cc(-c3ccc(C#N)cc3)cnc2O[C@@H]1CN(C)C(=O)Nc1ccccc1`?
Tcruzi prolif: 39; IDH1 R132H inh: -1; KDM4C inh: -1; Pf Dd2 growth: -13

Results for COc1ccc(S(=O)(=O)N(C)C[C@H]2Oc3c(NC(=O)Nc4ccccc4)cccc3C(=O)N([C@@H](C)CO)C[C@H]2C)cc1 ?
Tcruzi prolif: 47; IDH1 R132H inh: 1; KDM4C inh: 2; Pf Dd2 growth: -90*

What do the screens show for `Cc1ccc(S(=O)(=O)N(C)C[C@H]2OCCCC[C@@H](C)Oc3ccc(NC(=O)Nc4ccc(C(F)(F)F)cc4)cc3C(=O)N([C@@H](C)CO)C[C@@H]2C)cc1`?
KDM4C inh: 0; Pf Dd2 growth: -79

How did CCC(C)C(O)C(C)(O)/C=C/C1=CC2=C(Cl)C(=O)C(C)(O)C(O)C2=CO1 (stereo not given) do in these assays?
IDH1 R132H inh: 0

Results for COc1ccc(S(=O)(=O)N(C)CC(=O)Nc2ccccc2Br)cc1C ?
IDH1 R132H inh: 0

How did CC(C)NC(=O)Nc1cccc2c1O[C@H](CN(C)Cc1ccc(C(=O)Nc3ccccc3N)cc1)[C@H](C)CN([C@H](C)CO)C2=O do in these assays?
IDH1 R132H inh: 0; KDM4C inh: 0; Pf Dd2 growth: -22

What do the screens show for `CS(=O)(=O)N(CC(=O)Nc1ccc(F)c(Cl)c1)Cc1ccccc1`?
IDH1 R132H inh: 0

What do the screens show for `COc1cc(NS(=O)(=O)c2ccccc2[N+](=O)[O-])c(OC)cc1Cl`?
IDH1 R132H inh: 0

What do the screens show for `Cc1noc(C)c1S(=O)(=O)Nc1ccc2c(c1)C(=O)N([C@H](C)CO)C[C@@H](C)[C@@H](CN(C)C(=O)Nc1ccc(F)cc1)OCCCC[C@@H](C)O2`?
Tcruzi prolif: 81; KDM4C inh: 1; Pf Dd2 growth: -85*

What do the screens show for `C[C@@H]1CN([C@@H](C)CO)C(=O)c2cc(NC(=O)Nc3ccc(F)cc3)ccc2O[C@@H](C)CCCCO[C@@H]1CN(C)Cc1ccc2c(c1)OCO2`?
Tcruzi prolif: 75; KDM4C inh: -1; Pf Dd2 growth: -83*

What do the screens show for `C[C@H]1CN([C@@H](C)CO)C(=O)c2ccccc2-c2ccccc2CO[C@H]1CN(C)Cc1ccc(Oc2ccccc2)cc1`?
KDM4C inh: -2; Pf Dd2 growth: -87*

What do the screens show for `CC(=O)N1CC[C@@H]2[C@@H](CO)Nc3ccc(C#Cc4ccccc4F)cc3[C@@H]21`?
Tcruzi prolif: 81; KDM4C inh: -2; Pf Dd2 growth: -83*

How did C[C@@H]1CN([C@H](C)CO)C(=O)c2cccc(NC(=O)Nc3cccc4ccccc34)c2O[C@@H]1CN(C)C(=O)NC1CCCCC1 do in these assays?
Tcruzi prolif: 54; IDH1 R132H inh: -4; KDM4C inh: -2; Pf Dd2 growth: -77
